A selection: hits, their analogues and other compounds. The true share with any hit is near 3.7%.
Kir21 block: inhibitors of mouse Kir2.1 inward-rectifier potassium channel; Inward rectifier potassium channel 2 (Mus musculus), P35561; HEK293-Kir2.1, FluxOR thallium flux fluorescence; active compounds read low; B-score at 10 µM; hit rate 0.85% among 310,000; AID 1672, 2009;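 active means fluorescence ratio B-score at or below minus 3 SD of library scores, with starting-brightness B-score within 2 SD, cut at about -4.2 in these data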;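 further: channel flux triggered by added potassium and thallium sulfate stimulus; B-score of peak minus minimum fluorescence over baseline after thallium stimulus; more negative B-score means stronger Kir2.1 block with less thallium influx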
Target sequence (P35561 whole entry, looked up): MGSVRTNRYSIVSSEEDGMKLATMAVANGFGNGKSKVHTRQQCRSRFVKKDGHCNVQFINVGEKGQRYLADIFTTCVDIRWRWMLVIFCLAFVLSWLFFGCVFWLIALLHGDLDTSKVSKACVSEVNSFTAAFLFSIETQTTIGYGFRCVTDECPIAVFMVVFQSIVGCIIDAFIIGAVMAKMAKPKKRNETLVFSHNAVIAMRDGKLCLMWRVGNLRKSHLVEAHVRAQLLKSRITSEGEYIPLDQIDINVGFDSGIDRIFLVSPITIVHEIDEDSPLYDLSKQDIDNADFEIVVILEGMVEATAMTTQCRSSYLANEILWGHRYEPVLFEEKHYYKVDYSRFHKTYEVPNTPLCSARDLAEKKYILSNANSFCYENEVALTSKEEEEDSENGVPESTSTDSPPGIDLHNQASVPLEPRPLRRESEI
hERG protect: hERG rescue from dofetilide block, primary screen, cell-based, CHO-hERG, FluxOR thallium flux, dofetilide IC70; Voltage-gated inwardly rectifying potassium channel KCNH2 (Homo sapiens), Q12809; dofetilide IC70 present; activation (rescue from dofetilide block), less the hit threshold, % at 10 µM; hit rate 0.51% among 310,000; AID 1511, 2009;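 active means activation above the mean of controls blocked by dofetilide plus 5 SD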;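 further: thallium influx through hERG after potassium depolarization seen as dye fluorescence rise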
KCNQ1 act: potentiators or activators of KCNQ1 channel, primary screen, cell-based, thallium flux, high-throughput; B-score at 10 µM; CHO-K1 KCNQ1, thallium flux FluxOR fluorescence; active compounds read high; Potassium voltage-gated channel subfamily KQT member 1 (Homo sapiens), P51787; hit rate 0.35% among 310,000; AID 2648, 2010;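 active means fluorescence ratio B-score, a plate-corrected score, at least three library SD, with initial intensity B-score within 5 SD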
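Assay system: stable KCNQ1 CHO-K1 line; medium: assay buffer, equal DMSO in all wells; timing: 90 min dye loading and 20 min compound exposure, both at room temperature; technique: kinetic FluxOR thallium fluorescence, 10-s 1-Hz baseline, 110-s post-stimulus read; read-out basis: B score of baseline-normalized fluorescence ratio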
KCNQ1 block: inhibitors of human KCNQ1 channel, primary screen, cell-based, thallium flux, high-throughput. Potassium voltage-gated channel subfamily KQT member 1 (Homo sapiens), P51787. CHO-K1 KCNQ1, FluxOR thallium flux fluorescence; active compounds read high. B-score at 10 µM. hit rate 1.3% among 310,000;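 active means compounds whose thallium flux B-score, printed positive for inhibition, exceeds three library SD while starting fluorescence stays within three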;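 further: channel opened by potassium depolarization with thallium stimulus after 20 min compound exposure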
KCNK3 inh: human KCNK3 channel inhibitors, primary screen, CHO cells, FluxOR thallium flux, B-score; FluxOR fluorescence; active compounds read low; Potassium channel subfamily K member 3 (Homo sapiens), O14649; hit rate 0.84% among 340,000; AID 602410, 2012; B-score at 10 µM;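 active means B-score under library mean minus 4 SD, starting fluorescence ratio at most library mean plus 5 SD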;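 further: more negative B-score means stronger inhibition of thallium flux through KCNK3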
KCNK9 block: KCNK9 potassium channel inhibitors, primary screen, HEK293 cells, thallium flux | Potassium channel subfamily K member 9 (Homo sapiens), Q9NPC2 | FluxOR thallium flux fluorescence; active compounds read low | B-score at 10 µM | hit rate 1.2% among 310,000;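 active means ratio B-score over 3 SD below the library mean, with starting fluorescence within 5 SD of its mean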;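 further: negative B-score means less thallium flux so channel inhibition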
Each line names hits and unclear results; the compound was inactive in the other large screens.

O=C1C(Cl)=C(N2CCCCCC2)C(=O)N1c1ccccc1	none
Cc1ccc(C)c(NC(=O)C(=O)NCC2CCCN2S(=O)(=O)c2cccs2)c1 (centres undefined)	KCNK9 block -7.2
CC(=O)C(Cc1ccccc1)NC(=O)CN(C)Cc1ccccc1Cl (centres undefined)	Kir21 block -4.88
Cc1nn(C)cc1/C=C(/C#N)C(N)=O	none
CCCc1cc(=O)[nH]c(SCC(=O)N(Cc2ccccc2)C(C)C)n1	KCNK9 block -7
c1ccc(-c2nc3cccnc3nc2-c2ccccc2)cc1	none
O=C(/C=C\c1cn(-c2ccccc2)nc1-c1ccccc1)Nc1nccs1	KCNK9 block -8
OC1(c2ccccc2)c2ccccc2-c2ncccc21 (centres undefined)	none
CCOc1ccc(C(c2c(NC(=O)c3ccco3)sc(C)c2C)N2CCOCC2)cc1 (centres undefined)	KCNK3 inh -11 (no result: Kir21 block, hERG protect, KCNQ1 act, KCNQ1 block, KCNK9 block)
Cc1ccc(NC(=O)C2C3C=CC4(O3)C2C(=O)N(CCCN2CCCC(C)C2)C4C(=O)NC2CCCCC2)cc1 (centres undefined)	none
Cc1ccccc1CN(C)CC(=O)NC(C)CCc1ccccc1 (centres undefined)	Kir21 block -11.3
CC(=O)Nc1nc(-c2ccc3c(c2)OCO3)cs1	none
C=C1CCC2[C@](C)(CO[C@@H]3O[C@H](CO)[C@@H](O)[C@H](O)[C@H]3O)CCC[C@@]2(C)[C@@H]1CCC1=CCOC1=O (some centres undefined)	none (no result: Kir21 block, hERG protect, KCNQ1 act, KCNQ1 block, KCNK9 block)
COc1cccc(N=C2NC(=O)/C(=C/c3cc([N+](=O)[O-])ccc3O)S2)c1	KCNQ1 block 7
Cc1ccc(NC(=O)c2cccc3cccnc23)cc1	KCNK9 block -7.6
CCCCCSc1nnc(-c2ccccc2NC(C)=O)c(=O)[nH]1	none
CCOC(=O)C(=Cc1cc(=O)c(OC)co1)C(=O)OCC	Kir21 block -7.3, KCNQ1 act 10
CCN(C(=O)CSc1nc2cc(Cl)ccc2c(=O)n1CC(C)C)C1CCS(=O)(=O)C1 (centres undefined)	KCNK3 inh -10.6
CCOc1ccc2[nH]c(=O)c(CN(Cc3cccs3)C(CC)c3nnnn3C(C)(C)CC)cc2c1 (centres undefined)	none
CC(=O)NS(=O)(=O)c1ccc(NC(=O)CSc2ccc(C)cc2)cc1	none
Cc1[nH]c2ccccc2c1C(O)CN1CCC2(CC1)OCCO2 (centres undefined)	none
Cc1cc(=O)oc2cc(NC(=O)C(CCCN=C(N)N)NC(=O)OCc3ccccc3)ccc12 (centres undefined)	none
CCOC(=O)C1=C(C)N=C2SCCC(=O)N2C1c1cccs1 (centres undefined)	none
CC1=Nc2ccccc2N=C(NC(=O)c2ccccc2)C1c1ccc(Cl)cc1 (centres undefined)	KCNQ1 block 12
O=C(Nc1ccccn1)c1ccc(Cl)c([N+](=O)[O-])c1	none
COC(=O)C(CC(=O)c1ccccc1)CC(=O)c1ccccc1	none
O=C(NC(=S)Nc1ccccc1N1CCCC1)c1ccc([N+](=O)[O-])cc1	hERG protect 8.1, KCNQ1 act 8
CCOC(=O)C(CC)/C(C)=N/NC(=O)c1ccc([N+](=O)[O-])cc1 (centres undefined)	none
O=C(Nc1nnc(-c2ccc(F)cc2)o1)c1cc(Cl)sc1Cl	hERG protect 10.1, KCNQ1 act 23
Cc1cc(C(=O)N2CCc3c([nH]c4ccccc34)C2c2cccc(Cl)c2)nn1C (centres undefined)	KCNK9 block -7.4
CC(C)(C)c1ccc(OCCNCc2ccccc2)cc1	none
OCC1(CCCc2ccccc2)CCN(Cc2cc(F)ccc2F)CC1	Kir21 block -4.39
O=C(NC(=S)Nc1ccc(Cc2ccncc2)cc1)c1ccc(F)cc1	none
O=C(CN1c2cccc3cccc(c23)S1(=O)=O)Nc1ccc(F)c(F)c1F	KCNK3 inh -9.4 (no result: Kir21 block, hERG protect, KCNQ1 act, KCNQ1 block, KCNK9 block)
Cc1ccc(S(=O)(=O)N2CCCC2CNC(=O)C(=O)Nc2ccc(F)cc2F)cc1 (centres undefined)	none
O=C(NC1CCCCC1)N1CCN(c2nc(-c3ccccc3)cs2)CC1	none
COC(=O)c1c(-c2ccc(S(C)(=O)=O)cc2)sc2ccc(OC)cc12	none (no result: Kir21 block, hERG protect, KCNQ1 act, KCNQ1 block, KCNK9 block)
COCc1ccc(C(=O)N2CCCC(C(=O)c3cccc(C(F)(F)F)c3)C2)o1 (centres undefined)	none
O=C(CSc1ccccc1)N1CCCC(N2CCN(c3ccccc3)CC2)C1 (centres undefined)	none
Fc1ccc(CNc2ccc(N3CCN(Cc4ccccc4)CC3)cc2)cc1	Kir21 block -7.1
O=C(O)c1ccc(N2CCc3ccccc32)c([N+](=O)[O-])c1	none
COc1ccc(Nc2ncnc3ccccc23)c(OC)c1	none
Cc1noc(C)c1CSCC(=O)Nc1cc(C(F)(F)F)ccc1N1CCCCC1	none
COc1ccc2nc(C)cc(N/N=C/c3ccccc3)c2c1	KCNK3 inh -9.38 (no result: Kir21 block, hERG protect, KCNQ1 act, KCNQ1 block, KCNK9 block)
Cc1n[nH]c(C)c1Sc1ccccc1N	none
O=C(Nc1cccc([N+](=O)[O-])c1)NC1CCS(=O)(=O)C1 (centres undefined)	KCNQ1 block 10
Cn1c(-c2ccc3c(c2)OCO3)cnc1NCc1cccc(Cl)c1	none
Cc1ccc(-c2noc(N=O)c2NO)cc1	KCNK9 block -7.1
Cc1cccc(CS(=O)(=O)c2nnc([C@H](Cc3ccccc3)NC(=O)OC(C)(C)C)o2)c1	Kir21 block -8.1
CC(C)Cn1c(N)c(C(=O)COC(=O)c2cc(F)cc(F)c2)c(=O)n(C)c1=O	none
Cc1n[nH]c(C)c1CCNC(=O)C1CCC(=O)N(Cc2ccccc2F)C1 (centres undefined)	none
CC(C)Cc1ccc(C(=O)NCc2ccc3c(c2)OCO3)o1	none
CCCSCCCNC(=O)Cn1c(=O)c2cccn2c2ccccc21	none
c1ccc(Sc2ncccn2)nc1	none
O=C1NC(c2ccccc2)N=C2Oc3ccccc3C=C12 (centres undefined)	none (no result: Kir21 block, hERG protect, KCNQ1 act, KCNQ1 block, KCNK9 block)
Cc1onc(-c2ccccc2)c1CNS(=O)(=O)c1ccccc1[N+](=O)[O-]	Kir21 block -6.9
O=S(=O)(c1ccccc1)N1CCCC1c1cccs1 (centres undefined)	Kir21 block -5.44
CCOC(=O)N1CCC(NC(=O)CSc2cc(=O)n(CC)c3ccccc23)CC1	KCNK9 block -7.1
Cc1ccc(/C=c2/sc3n(c2=O)CCCN=3)o1	KCNQ1 block 6
S=C(NCc1ccccc1)N1CCn2cccc2C1c1cccnc1 (centres undefined)	none
C=CCn1c(COc2ccccc2)nnc1SCc1ccc(C#N)cc1	Kir21 block -11
Cc1ccc(CCN2C(=O)c3ccccc3C2C(=O)NCc2cccnc2)cc1 (centres undefined)	none
CCOC(=O)C1CCN(C(=O)c2cccc(S(=O)(=O)Nc3ccc(C)cc3C)c2)CC1	none
O=C(c1ccc(-c2ccccc2Cl)o1)N1CCC1	none (no result: Kir21 block, hERG protect, KCNQ1 act, KCNQ1 block, KCNK9 block)
CN(C)c1ccc(NC(=O)CSc2nnc(-c3cnccn3)n2C)cc1	none
COc1ccccc1N(CCC#N)C(=O)COC(=O)CCC(=O)c1ccc(F)cc1	none (no result: Kir21 block, hERG protect, KCNQ1 act, KCNQ1 block, KCNK9 block)
